The values that follow come from ChEMBL document CHEMBL1154220, “Inhibitors of aldose reductase and formation of advanced glycation end-products in moutan cortex (Paeonia suffruticosa)” (J Nat Prod, 2009).

For series [1], the target named is Aldo-keto reductase family 1 member B1 (Rattus norvegicus, UniProt P07943). Put plainly: Inhibition of Sprague-Dawley rat lens aldose reductase by spectrofluorimetry. The format is single protein. In a few lines: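 Crude enzyme: supernatant of lenses from 8-week-old rats (250-280 g), homogenized in 135 mM Na/K phosphate pH 7.0 with 0.5 mM PMSF and 10 mM 2-mercaptoethanol, spun 14 000 rpm 30 min. NADP converted to fluorophore with NaOH/imidazole at 60 °C for 10 min, read ex 360/em 460 nm. IC50 from dose-response curves, triplicate, mean ± SE.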

The nature of series [2]: Inhibition of advanced glycation end product formation after 14 day in phosphate buffer at pH7.4 by spectrofluorimetry. The format is physicochemical. In outline: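 BSA (10 mg/mL stock) in 50 mM phosphate pH 7.4 with 0.02% sodium azide, plus 0.2 M fructose and glucose, incubated with serially diluted samples at 37 °C for 14 days in screw-cap tubes. Aminoguanidine served as reference. Fluorescence read at ex 350/em 450 nm. IC50 from dose-response curves, triplicate, mean ± SE.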

With `O=C(O)CC1(CC(=O)O)CCCC1`, the midpoint of inhibition in series [1], the IC50, lay at 31.8 µM. For the compound `CO[C@@]12C[C@@H]3C(=O)[C@@](C)(C1)OC(O2)[C@H]3COC(=O)c1ccccc1`, the IC50 (commonly the midpoint of a concentration-inhibition curve) is over 500 µM in series [2] and over 50 µM in series [1]. The like results for `CO[C@H]1O[C@@]2(C)CC(=O)[C@H]3C[C@]2(O[C@@H]2O[C@H](COC(=O)c4ccccc4)[C@@H](O)[C@H](O)[C@H]2O)[C@]13COC(=O)c1ccccc1` were, in that order, over 500 µM and over 50 µM. Taken in the same sequence, the figures for `Cc1cc2c(cc1O)[C@@H](CO)CO2` were 177 µM and over 50 µM. Taken in the same sequence, the figures for `COc1ccc(C(C)=O)c(O[C@@H]2O[C@H](CO[C@@H]3OC[C@H](O)[C@H](O)[C@H]3O)[C@@H](O)[C@H](O)[C@H]2O)c1` [PAEONOLIDE] were over 500 µM and over 50 µM. Turning to `C[C@@]12C[C@@]3(O)O[C@@H](O1)[C@]1(COC(=O)c4ccccc4)[C@H]3C[C@@]12O[C@@H]1O[C@H](CO)[C@@H](O)[C@H](O)[C@H]1O` [PAEONIFLORIN], the IC50 in series [2] was over 500 µM; in series [1] it was over 50 µM. Taken in the same sequence, the figures for `COc1ccc(C(C)=O)c(O)c1` [PAEONOL] were over 500 µM and over 50 µM. `N=C(N)NN` [PIMAGEDINE] gave an IC50 in series [2] of 1030 µM.

In the case of `C[C@@]12C[C@@]3(O)OC(O1)[C@]1(COC(=O)c4ccc(O)cc4)[C@@H]3C[C@@]21O[C@H]1O[C@H](COC(=O)c2ccccc2)[C@@H](O)[C@H](O)[C@H]1O`, the IC50 is over 500 µM in series [2] and over 50 µM in series [1]. In the case of `CC1(C)[C@@H](O)CC[C@]2(C)[C@H]3C=CC4=C(O)C(=O)C(=O)[C@@]4(C)[C@]3(C)CC[C@@H]12` [PALBINONE], the IC50 in series [2] is over 500 µM; in series [1] it was 11.4 µM.

Turning to `C[C@@]12C[C@@]3(O)O[C@@H](O1)[C@]1(COC(=O)c4ccccc4)[C@@H]3C[C@]12O[C@@H]1O[C@H](COC(=O)c2ccccc2)[C@@H](O)[C@H](O)[C@H]1O` [BENZOYLPAEONIFLORIN], the IC50 in series [2] is over 500 µM; in series [1], over 50 µM. The like results for `CCCCO[C@]12C[C@]3(C)OC(O1)[C@]1(COC(=O)c4ccccc4)[C@@H]2C[C@@]31O[C@@H]1O[C@H](CO)[C@@H](O)[C@H](O)[C@H]1O` were, in that order, 10.8 µM and 36.2 µM. The like results for `C[C@@]12C[C@@]3(O)OC(O1)[C@]1(COC(=O)c4ccc(O)cc4)[C@@H]3C[C@@]21O[C@@H]1O[C@H](COC(=O)c2ccccc2)[C@@H](O)[C@H](O)[C@H]1O` were, in that order, over 500 µM and over 50 µM.

As for `C[C@@]12CC(=O)[C@H]3C[C@]1(O)O[C@H](O2)[C@@H]3COC(=O)c1ccccc1` [PAEONIFLORIGENONE], the IC50 was over 500 µM in series [2] and over 50 µM in series [1].

Consider `C=C1CC[C@]2(C(=O)O)CC[C@]3(C)C(=CC[C@@H]4[C@@]5(C)CC[C@H](O)[C@@](C)(CO)[C@@H]5CC[C@]43C)[C@@H]2C1`, for which the IC50 in series [2] is over 500 µM; in series [1], 28.8 µM. Taken in the same sequence, the figures for `C[C@@]12C[C@@]3(O)OC(O1)[C@]1(COC(=O)c4ccccc4)[C@@H]3C[C@@]21O[C@@H]1O[C@H](COC(=O)c2ccc(O)cc2)[C@@H](O)[C@H](O)[C@H]1O` [NUDANPINOSIDE H] were over 500 µM and over 50 µM. Taken in the same sequence, the figures for `C[C@@]12C[C@@]3(O)O[C@@H](O1)[C@]1(COC(=O)c4ccccc4)[C@@H]3C[C@]12O[C@@H]1O[C@H](COC(=O)c2cc(O)c(O)c(O)c2)[C@@H](O)[C@H](O)[C@H]1O` [GALLOYLPAEONIFLORIN] were 11.3 µM and 44.6 µM. Taken in the same sequence, the figures for `C[C@@]12C[C@@]3(O)O[C@@H](O1)[C@]1(COC(=O)c4ccc(O)cc4)[C@H]3C[C@@]12O[C@@H]1O[C@H](CO)[C@@H](O)[C@H](O)[C@H]1O` [OXYPAEONIFLORIN] were over 500 µM and over 50 µM.
